Laboratory results reported in ChEMBL document CHEMBL3751813, “Nonpeptidic Amphiphilic Xanthone Derivatives: Structure-Activity Relationship and Membrane-Targeting Properties” (J Med Chem, 2016).
Values after ≈ are worked out from the molar mass of the structure shown. Active and inactive are the calls of the source. The rule behind the calls is not given here.

How the values were obtained:
Staphylococcus aureus [1] = test: Antibacterial activity against clinical isolates of Staphylococcus aureus DM4001R after 24 hrs by […]; assay type: functional
Staphylococcus aureus [2] = test: Antibacterial activity against clinical isolates of methicillin-resistant Staphylococcus aureus DM9808R after 24 hrs by […]; assay type: functional
Staphylococcus aureus [3] = test: Antibacterial activity against clinical isolates of methicillin-resistant Staphylococcus aureus DM21455 after 24 hrs by […]; assay type: functional; conditions: DM21455, 24 h
Bacillus cereus = test: Antibacterial activity against clinical isolates of Bacillus cereus ATCC 11778 after 24 hrs by […]; assay type: functional; conditions: ATCC 11778, 24 h
[4] = Hemolytic activity against New Zealand white rabbit RBC after 1 hr by microplate reader analysis; assay type: ADME, cell-based, Oryctolagus cuniculus, Erythrocyte; conditions: rabbit red blood cells
Method in brief: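 Rabbit RBCs spun from serum at 3,000 rpm for 10 min and washed twice in PBS. Mixed with compound in DMF at 4% v/v RBCs, 1 h at 37 °C. After centrifugation, hemoglobin in the supernatant read at 576 nm. 2% Triton X-100 was the positive control and 1% DMF the negative control.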

Staphylococcus aureus [5] = test: Induction of membrane permeabilization in clinical isolates of Staphylococcus aureus DM4001 at 10 uM measured for 200 sec by SYTOX green influx assay; assay type: functional, organism-based
Method in brief: (§1)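 Exponential-phase cells washed twice in 20 mM PBS pH 7 and adjusted to OD620 0.09. Given 3 µM SYTOX Green and kept in the dark until fluorescence was stable, then compound added. Fluorescence followed in a stirred cuvette at ex 504/em 523 nm. Melittin 10 µg/mL was the positive control. Run at least twice; one run reported.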

Staphylococcus aureus [6] = test: Induction of membrane disruption in clinical isolates of Staphylococcus aureus DM4001 assessed as membrane integrity incubated for 10 mins by live/dead baclight bacterial viability assay relative to control; assay type: functional; parameters: concentration or dose not given beside the values
Method in brief: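 Exponential-phase cells washed in 0.9% saline, OD670 0.3, exposed to compound 10 min at room temperature. Pelleted, resuspended, then stained with SYTO 9 (10 µM) plus propidium iodide (60 µM) 15 min dark. Excitation 485 nm, emission 500–700 nm; green/red ratio converted to % damage using standards of 0–100% isopropanol-killed cells.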

[7] = Membrane permeabilization activity assessed as release of calcein from DOPE/DOPG large unilamellar vesicles at 0.125 to 0.5 compound:lipid ratio incubated for 30 mins by fluorescence assay; assay type: ADME; conditions: 0.5 h
Method in brief: (§2)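 Freeze-thawed, extruded, then gel-filtered. Final lipid 50 µM with compound added from DMF (<0.2%). Fluorescence at ex 490/em 520 nm over 30 min; 0.1% Triton X-100 defined 100% lysis.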

[8] = Selectivity index, ratio of HC50 for hemolytic activity against New Zealand white rabbit RBC to MIC for clinical isolates of Staphylococcus aureus DM4001
Staphylococcus aureus [9] = test: Induction of membrane permeabilization in clinical isolates of Staphylococcus aureus DM4001 at MIC by SYTOX green uptake assay; assay type: functional; method in brief: as §1
Staphylococcus aureus [10] = test: Induction of membrane permeabilization in clinical isolates of Staphylococcus aureus DM4001 assessed as ATP leakage at MIC incubated for 10 mins by firefly luciferase based luminometry analysis; assay type: functional
Method in brief: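 Exponential-phase cells washed twice in 20 mM PBS pH 7 and set to OD620 0.3. Exposed 10 min at 37 °C, then spun at 4000 rpm for 5 min. Supernatant mixed with luciferase reagent (1 mM DTT, 0.5 mM D-luciferin, 1.25 µg/mL firefly luciferase). Luminescence read over 30 cycles.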

[11] = Membrane permeabilization activity assessed as release of calcein from DOPC liposomes at lipid:compound ratio of 4 incubated for 30 mins by fluorescence assay; assay type: ADME; conditions: 0.5 h; method in brief: as §2
[12] = Membrane permeabilization activity assessed as release of calcein from DOPE/DOPG liposomes at lipid:compound ratio of 8 incubated for 30 mins by fluorescence assay; assay type: ADME; conditions: 0.5 h; method in brief: as §2
[13] = Membrane permeabilization activity assessed as release of calcein from DOPC liposomes at lipid:compound ratio of 8 incubated for 30 mins by fluorescence assay; assay type: ADME; conditions: 0.5 h; method in brief: as §2
[14] = Membrane permeabilization activity assessed as release of calcein from DOPE/DOPG liposomes at lipid:compound ratio of => 16 incubated for 30 mins by fluorescence assay; assay type: ADME; conditions: 0.5 h; method in brief: as §2
[15] = Membrane permeabilization activity assessed as release of calcein from DOPC liposomes at lipid:compound ratio of => 16 incubated for 30 mins by fluorescence assay; assay type: ADME; conditions: 0.5 h; method in brief: as §2

Row | SMILES | MIC (Staphylococcus aureus [1]) | MIC (Staphylococcus aureus [2]) | MIC (Staphylococcus aureus [3]) | MIC (Bacillus cereus) | HC50 at 1 h [4] | Activity (Staphylococcus aureus [5]) | Activity (Staphylococcus aureus [6]) | Activity [7] | Selectivity ratio [8] | Activity (Staphylococcus aureus [9]) | Activity (Staphylococcus aureus [10]) | Activity [11] | Activity [12] | Activity [13] | Activity [14] | Activity [15]
1 | CCN(CC)CCCCCCCCOc1cc2oc3cc(OCCCCCCCCN(CC)CC)c(OC)c(CC=C(C)C)c3c(=O)c2c(O)c1CC=C(C)C | > 50 µg/mL | > 50 µg/mL | > 50 µg/mL | > 50 µg/mL | 53.1 µg/mL | Active | 95.5% | > 70% | – | – | – | – | – | – | – | –
2 | CCN(CC)CCCOc1cc2oc3cc(OCCCN(CC)CC)c(OC)c(CC=C(C)C)c3c(=O)c2c(O)c1CC=C(C)C | 0.78 µg/mL (≈ 1.22 µM) | 0.78 µg/mL (≈ 1.22 µM) | 0.39 µg/mL (≈ 0.612 µM) | 6.25 µg/mL (≈ 9.81 µM) | – | Active | 46.2% | – | 20.9 | – | – | – | – | – | – | –
3 | CCN(CC)CCCCCCCCCCOc1cc2oc3cc(OCCCCCCCCCCN(CC)CC)c(OC)c(CC=C(C)C)c3c(=O)c2c(O)c1CC=C(C)C | > 50 µg/mL | > 50 µg/mL | > 50 µg/mL | > 50 µg/mL | 200 µg/mL | inactive | 100% | > 70% | – | – | – | – | – | – | – | –
4 | CCN(CC)CCCCCCCCCCCCOc1cc2oc3cc(OCCCCCCCCCCCCN(CC)CC)c(OC)c(CC=C(C)C)c3c(=O)c2c(O)c1CC=C(C)C | > 50 µg/mL | > 50 µg/mL | > 50 µg/mL | > 50 µg/mL | > 200 µg/mL | inactive | 99.9% | 60% | – | – | – | – | – | – | – | –
5 | CCN(CC)CCCCCOc1cc2oc3cc(OCCCCCN(CC)CC)c(OC)c(CC=C(C)C)c3c(=O)c2c(O)c1CC=C(C)C | 1.56 µg/mL (≈ 2.25 µM) | 1.56 µg/mL (≈ 2.25 µM) | 0.78 µg/mL (≈ 1.13 µM) | 6.25 µg/mL (≈ 9.02 µM) | – | Active | 43% | – | 9 | – | – | – | – | – | – | –
6 | COc1c(OCCCCN2CCNCC2)cc2oc3cc(OCCCCN4CCNCC4)c(CC=C(C)C)c(O)c3c(=O)c2c1CC=C(C)C | 6.25 µg/mL (≈ 9.05 µM) | 6.25 µg/mL (≈ 9.05 µM) | 12.5 µg/mL (≈ 18.1 µM) | 12.5 µg/mL (≈ 18.1 µM) | 72.1 µg/mL | – | – | – | 11.5 | 24629 cps | 3.154 µM | – | – | – | – | –
7 | COc1c(O)cc2oc3cc(O)c(CC=C(C)C)c(O)c3c(=O)c2c1CC=C(C)C [MANGOSTIN] | 2 µg/mL (≈ 4.87 µM) | – | – | – | – | – | – | – | 4.5 | – | – | 33.6% | 16% | 14.1% | < 10% | < 10%
8 | CCN(CC)CCCCCCOc1cc2oc3cc(OCCCCCCN(CC)CC)c(OC)c(CC=C(C)C)c3c(=O)c2c(O)c1CC=C(C)C | 1.56 µg/mL (≈ 2.16 µM) | 3.12 µg/mL (≈ 4.33 µM) | 1.56 µg/mL (≈ 2.16 µM) | 3.12 µg/mL (≈ 4.33 µM) | – | Active | 45.1% | – | 17 | – | – | – | – | – | – | –
9 | COc1c(OCCCCN2CCN(C)CC2)cc2oc3cc(OCCCCN4CCN(C)CC4)c(CC=C(C)C)c(O)c3c(=O)c2c1CC=C(C)C | 6.25 µg/mL (≈ 8.69 µM) | 12.5 µg/mL (≈ 17.4 µM) | 12.5 µg/mL (≈ 17.4 µM) | 12.5 µg/mL (≈ 17.4 µM) | 32.3 µg/mL | – | – | – | 5.2 | 7129 cps | 3.727 µM | – | – | – | – | –
10 | CCCN(CCC)CCCCOc1cc2oc3cc(OCCCCN(CCC)CCC)c(OC)c(CC=C(C)C)c3c(=O)c2c(O)c1CC=C(C)C | 25 µg/mL (≈ 34.7 µM) | 50 µg/mL (≈ 69.3 µM) | 25 µg/mL (≈ 34.7 µM) | 50 µg/mL (≈ 69.3 µM) | > 200 µg/mL | – | – | – | > 8 | 53637 cps | 5.123 µM | – | – | – | – | –
11 | CCCCCCN(C)CCCCOc1cc2oc3cc(OCCCCN(C)CCCCCC)c(OC)c(CC=C(C)C)c3c(=O)c2c(O)c1CC=C(C)C | 50 µg/mL (≈ 66.7 µM) | 50 µg/mL (≈ 66.7 µM) | 50 µg/mL (≈ 66.7 µM) | 50 µg/mL (≈ 66.7 µM) | > 200 µg/mL | – | – | – | > 4 | 74047 cps | 8.545 µM | – | – | – | – | –
12 | CCCN(CC)CCCCOc1cc2oc3cc(OCCCCN(CC)CCC)c(OC)c(CC=C(C)C)c3c(=O)c2c(O)c1CC=C(C)C | 6.25 µg/mL (≈ 9.02 µM) | 6.25 µg/mL (≈ 9.02 µM) | 12.5 µg/mL (≈ 18 µM) | 25 µg/mL (≈ 36.1 µM) | 63.3 µg/mL | – | – | – | 5.1 | 82176 cps | 12.736 µM | – | – | – | – | –
13 | CCCCCN(C)CCCCOc1cc2oc3cc(OCCCCN(C)CCCCC)c(OC)c(CC=C(C)C)c3c(=O)c2c(O)c1CC=C(C)C | 25 µg/mL (≈ 34.7 µM) | 25 µg/mL (≈ 34.7 µM) | 25 µg/mL (≈ 34.7 µM) | 12.5 µg/mL (≈ 17.3 µM) | > 200 µg/mL | – | – | – | > 8 | 47166 cps | 8.949 µM | – | – | – | – | –
14 | CCN(CC)CCCCOc1cc2oc3cc(OCCCCN(CC)CC)c(OC)c(CC=C(C)C)c3c(=O)c2c(O)c1CC=C(C)C | 0.39 µg/mL (≈ 0.587 µM) | 0.78 µg/mL (≈ 1.17 µM) | 0.39 µg/mL (≈ 0.587 µM) | 3.12 µg/mL (≈ 4.7 µM) | – | Active | 37.8% | > 70% | 50.4 | 61679 cps | 2.235 µM | – | – | – | > 70% | > 70%
15 | CCCCN(C)CCCCOc1cc2oc3cc(OCCCCN(C)CCCC)c(OC)c(CC=C(C)C)c3c(=O)c2c(O)c1CC=C(C)C | 50 µg/mL (≈ 72.2 µM) | 50 µg/mL (≈ 72.2 µM) | 25 µg/mL (≈ 36.1 µM) | 25 µg/mL (≈ 36.1 µM) | 60.5 µg/mL | – | – | – | 1.2 | 114095 cps | 8.862 µM | – | – | – | – | –
16 | CCN(CC)CCOc1cc2oc3cc(OCCN(CC)CC)c(OC)c(CC=C(C)C)c3c(=O)c2c(O)c1CC=C(C)C | > 50 µg/mL | > 50 µg/mL | > 50 µg/mL | > 50 µg/mL | > 200 µg/mL | Active | 64.1% | – | – | – | – | – | – | – | – | –
